{"source": "ChEMBL document CHEMBL4196106", "about": "“From Naproxen Repurposing to Naproxen Analogues and Their Antiviral Activity against Influenza A Virus” (J Med Chem, 2018)", "key": {"[1]": {"tested_on": "Influenza A virus", "assay": "Antiviral activity against Influenza A virus (A/Puerto Rico/8/1934(H1N1)) infected in C57BL/6J mouse assessed as recovery of weight loss at 8 mg/mouse/day, ip qd […] starting at 5 to 10 mins post infection measured up to day 12", "format": "functional, organism-based"}, "[2]": {"tested_on": "Influenza A virus", "assay": "Antiviral activity against Influenza A virus (A/Puerto Rico/8/1934(H1N1)) infected in C57BL/6J mouse assessed as decrease in viral load in bronchoalveolar lavage at 8 mg/mouse/day, ip qd treated up to day 2 starting at 5 to 10 mins post infection relative to control", "format": "functional", "in_short": "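Female C57BL/6J mice, 5–6 weeks old, were anaesthetised with ketamine/xylazine (43/5 mg/kg) and inoculated intranasally with A/PR/8/34 at 500 PFU. Treatment was i.p. once daily on days 0, 1 and 2, starting 5–10 min after inoculation; 1 mg/mouse is 50 mg/kg and 8 mg/mouse is 400 mg/kg. BAL infectious titre was measured by plaque assay against saline-treated mice.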"}, "[3]": {"tested_on": "Influenza A virus", "assay": "Antiviral activity against Influenza A virus (A/Puerto Rico/8/1934(H1N1)) infected in C57BL/6J mouse assessed as increase in mouse survival at 8 mg/mouse/day, ip qd treated up to day 2 starting at 5 to 10 mins post infection measured at day 12", "format": "functional, organism-based", "in_short": "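Intranasal A/PR/8/34 challenge at 500 PFU in female C57BL/6J mice, 5–6 weeks old, under ketamine/xylazine. Dosing was i.p. once daily on days 0, 1 and 2, starting 5–10 min post-inoculation; 1 mg/mouse is 50 mg/kg and 8 mg/mouse is 400 mg/kg. There were 10 mice per group, with saline vehicle. Survival and body weight were scored daily, with 20% weight loss as the mortality endpoint.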"}, "[4]": {"assay": "Selectivity index, ratio of CC50 for MDCK cells to IC50 for pandemic Influenza A virus (A/Netherlands/602/09(H1N1)) infected in MDCK cells at MOI of 10^-3 after 18 hrs", "format": "toxicity, cell-based", "conditions": "dog, read-out: Ratio CC50/IC50"}, "[5]": {"tested_on": "A549", "assay": "Downregulation of COX2 level in human A549 cells infected with Influenza A virus at MOI of 2 at 100 uM after 18 hrs in presence of gamma-ATP by immunofluorescence analysis", "format": "cell-based", "conditions": "a549, 18 h", "in_short": "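A549 cells were pretreated with compound for 30 min, then either infected with IAV at MOI 2 for 18 h or activated with 100 µM γ-ATP for 1 h with or without compound. Cells were fixed in 3% PFA and permeabilised with 0.1% triton. COX2 was immunostained overnight with a primary antibody and detected with an Alexa 647 secondary.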"}, "[6]": {"tested_on": "Influenza A virus", "assay": "Antiviral activity against Influenza A virus (A/Udorn/1972 (H3N2)) infected in MDCK cells at MOI of 2 assessed as decrease in viral load after 18 hrs by immunofluorescence analysis", "format": "functional, organism-based", "in_short": "(§1)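 MDCK or A549 cells, 0.32 x 10^6 per well, were held 24 h serum-free to 80% confluence and then infected at MOI 2. Compound (0.1–500 µM) or vehicle was added right after virus adsorption. At 18 h, viral NP was read by immunofluorescence and corrected for cell number by DAPI. Runs were in triplicate, repeated at least twice, and IC50 came from a dose-response fit.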"}, "[7]": {"tested_on": "Influenza A virus", "assay": "Antiviral activity against Influenza A virus (A/Udorn/1972 (H3N2)) infected in human A549 cells assessed as decrease in viral load after 18 hrs by immunofluorescence analysis", "format": "functional, organism-based", "conditions": "A549, 18 h", "in_short": "as §1"}, "[8]": {"tested_on": "MDCK", "assay": "Inhibition of nucleoprotein/polymerase acidic protein (1 to 27 residues) interaction in Influenza A virus (A/WSN/1933 (H1N1)) infected in MDCK cells by Western blot analysis", "format": "cell-based", "in_short": "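MDCK cells were infected with A/WSN/33 at MOI 2 for 18 h and lysed in PBS with protease inhibitors and 0.5% NP40 by freezing; nucleic acids were not digested. Streptavidin beads loaded with 250 µM biotinylated PA(1-27) were incubated with the lysate 18 h at 4 °C, with or without compound. Bound NP was detected by anti-NP monoclonal western blot.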"}, "[9]": {"assay": "Selectivity index, ratio of CC50 for MDCK cells to IC50 for Influenza A virus (A/WSN/1933(H1N1)) infected in MDCK cells at MOI of 2 after 18 hrs", "format": "toxicity, cell-based", "conditions": "dog, read-out: Ratio CC50/IC50"}, "[10]": {"assay": "Selectivity index, ratio of CC50 for human A549 cells to IC50 for Influenza A virus (A/Udorn/1972 (H3N2)) after 18 hrs", "format": "toxicity", "conditions": "read-out: Ratio CC50/IC50"}, "[11]": {"assay": "Selectivity index, ratio of CC50 for MDCK cells to IC50 for Influenza A virus (A/WSN/1933(H1N1)) infected in MDCK cells at MOI of 10^-3 after 48 hrs", "format": "toxicity, cell-based", "conditions": "dog, read-out: Ratio CC50/IC50"}, "[12]": {"tested_on": "Influenza A virus", "assay": "Antiviral activity against Influenza A virus (A/WSN/1933(H1N1)) infected in MDCK cells at MOI of 2 assessed as decrease in viral load after 18 hrs by immunofluorescence analysis", "format": "functional, organism-based", "in_short": "as §1"}, "[13]": {"assay": "Safety index, ratio of compound CC50 to naproxen CC50 for MDCK cells by MTT assay", "format": "ADME, cell-based, Canis lupus familiaris", "conditions": "dog"}, "[14]": {"tested_on": "Influenza A virus", "assay": "Antiviral activity against pandemic Influenza A virus (A/Netherlands/602/09(H1N1)) infected in MDCK cells at MOI of 10^-3 assessed as decrease in viral load after 18 hrs by immunofluorescence analysis", "format": "functional, organism-based"}, "[15]": {"assay": "Binding affinity to Influenza A virus nucleoprotein by surface plasmon resonance analysis"}, "[16]": {"tested_on": "Influenza A virus", "assay": "Stabilization of Influenza A virus nucleoprotein assessed as melting temperature at 5 to 15 uM measured for 10 mins"}, "[17]": {"assay": "Cytotoxicity against MDCK cells assessed as reduction in cell viability after 48 hrs by trypan blue staining based method", "design": "species or system Canis lupus familiaris", "conditions": "dog", "in_short": "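MDCK cells, 3.2 x 10^5 per well, were grown 24 h and then exposed to serial compound dilutions under the same conditions as the MTT test. At 48 h, cells were washed, trypsinised and stained with Trypan blue, and viable and dead cells were counted by phase-contrast microscopy.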"}, "[18]": {"tested_on": "Influenza A virus", "assay": "Antiviral activity against Influenza A virus (A/WSN/1933(H1N1)) infected in MDCK cells at MOI of 10^-3 assessed as decrease in viral load after 48 hrs by crystal violet staining-based plaque assay", "format": "functional, organism-based", "in_short": "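Serum-starved MDCK cells, 0.32 x 10^6 per well, were infected with A/WSN/33 at MOI 10^-3 (multi-cycle). Compound (0.1–500 µM) or vehicle was added immediately after adsorption. After 48 h, titres in clarified supernatant were read by plaque assay with crystal violet. Runs were in triplicate, repeated at least twice, and IC50 came from a dose-response fit.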"}, "[19]": {"assay": "Selectivity index, ratio of CC50 for MDCK cells to IC50 for Influenza A virus (A/Udorn/1972 (H3N2)) infected in MDCK cells at MOI of 2 after 18 hrs", "format": "toxicity, cell-based", "conditions": "dog, read-out: Ratio CC50/IC50"}, "[20]": {"tested_on": "Influenza A virus", "assay": "Stabilization of Influenza A virus nucleoprotein assessed as melting temperature at 5 to 15 uM measured for 5 mins", "in_short": "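Recombinant NP, over 80% monomeric, was used at 5–15 µM with compound at a 1:1 ratio in 20 mM Tris pH 7.4, 50 mM NaCl. Mean size was followed by dynamic light scattering (10 scans over 5 min per point) while heating at 1 °C/min up to 70–80 °C. Tm was taken from the maximum of the first-derivative curve, and analyses were done in triplicate.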"}, "[21]": {"assay": "Binding affinity to biotin labelled Influenza A virus nucleoprotein by surface plasmon resonance analysis"}}, "note": "The source made the active and inactive calls. No cut-off for these calls is given here.", "data": [{"molecule": "CCOC(=O)C1=C[C@@H](OC(CC)CC)[C@H](NC(C)=O)[C@@H](N)C1", "note": "[OSELTAMIVIR]", "values": [{"measurement": "Activity", "setting": "[1]", "value": "inactive"}, {"measurement": "fold change (FC)", "setting": "[2]", "value": 260}, {"measurement": "Activity", "setting": "[3]", "value": "Active"}]}, {"molecule": "COc1ccc2cc(-c3c(C(=O)[O-])ccc(Oc4ccc(N)cc4)c3C(=O)[O-])ccc2c1.[Na+].[Na+]", "values": [{"measurement": "selectivity ratio at 18 h", "setting": "[4]", "value": 17100}, {"measurement": "Activity", "setting": "[5]", "value": "Non-Toxic"}, {"measurement": "IC50", "setting": "[6]", "value": 13, "unit": "µM"}, {"measurement": "IC50", "setting": "[7]", "value": 17, "unit": "µM"}, {"measurement": "inhibition (active/not active)", "setting": "[8]", "value": "Active"}, {"measurement": "selectivity ratio at 18 h", "setting": "[9]", "value": 923}, {"measurement": "selectivity ratio at 18 h", "setting": "[10]", "value": 706}, {"measurement": "selectivity ratio at 48 h", "setting": "[11]", "value": 9230}, {"measurement": "IC50", "setting": "[12]", "value": 13, "unit": "µM"}, {"measurement": "selectivity ratio", "setting": "[13]", "value": 10}, {"measurement": "IC50", "setting": "[14]", "value": 0.7, "unit": "µM"}, {"measurement": "Ki", "setting": "[15]", "value": 0.03, "unit": "µM"}, {"measurement": "Tm", "setting": "[16]", "value": 48, "unit": "°C"}, {"measurement": "CC50 at 48 h", "setting": "[17]", "value": "≥ 10000", "unit": "µM"}, {"measurement": "IC50", "setting": "[18]", "value": 1.3, "unit": "µM"}, {"measurement": "selectivity ratio at 18 h", "setting": "[19]", "value": 923}]}, {"molecule": "COc1ccc2cc(C(CC(=O)O)CC(=O)O)ccc2c1", "values": [{"measurement": "inhibition (active/not active)", "setting": "[8]", "value": "inactive"}, {"measurement": "Tm", "setting": "[20]", "value": "25 to 45", "unit": "°C"}, {"measurement": "Ki", "setting": "[21]", "value": 0.8, "unit": "µM"}]}]}
